Screening results from PubChem BioAssay.
SR-BI DiI-HDL act = activators of SR-BI mediated HDL lipid uptake; 0.096% of 320,000 active; CHO ldlA[mSR-BI] cells, DiI-HDL uptake fluorescence, 3 h; 100 = double the neutral-control signal; activation, % at 12.5 µM;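 active = mean replicate activation of at least 60% and every replicate at or above 60%; inconclusive = mean or all-replicate condition met, but not both; inactive = mean below 60% and not all replicates reaching 60%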;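 note: 0% = median plate neutral-control signal and 100% = twice that signal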
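material = CHO ldlA[mSR-BI] cells | medium = Ham's F12 with 0.5% BSA, HEPES 25 mM, pH 7.4 | reagent = fluorescent DiI-HDL, 10 µg/mL final | compound dosing = single-point compound dose | incubation = 3 h, 37 °C | measured by = bottom-read fluorescence, 550/595 nm | measure = HDL uptake via cellular fluorescence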
SR-BI HDL uptake = inhibitors of mouse SR-BI mediated HDL lipid uptake; ldlA[mSR-BI] CHO cells, DiI-HDL uptake fluorescence, 3 h; inhibition, % at 12.5 µM; 0.96% of 320,000 active; AID 488896;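 active = mean replicate inhibition of at least 70% and a set share of replicates each scoring 70 or more; inconclusive = meets just one of the two criteria; inactive = fails both criteria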;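 note: 0% = median of neutral control wells and 100% = median of positive control wells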
Target sequence (Q61009 whole entry, looked up): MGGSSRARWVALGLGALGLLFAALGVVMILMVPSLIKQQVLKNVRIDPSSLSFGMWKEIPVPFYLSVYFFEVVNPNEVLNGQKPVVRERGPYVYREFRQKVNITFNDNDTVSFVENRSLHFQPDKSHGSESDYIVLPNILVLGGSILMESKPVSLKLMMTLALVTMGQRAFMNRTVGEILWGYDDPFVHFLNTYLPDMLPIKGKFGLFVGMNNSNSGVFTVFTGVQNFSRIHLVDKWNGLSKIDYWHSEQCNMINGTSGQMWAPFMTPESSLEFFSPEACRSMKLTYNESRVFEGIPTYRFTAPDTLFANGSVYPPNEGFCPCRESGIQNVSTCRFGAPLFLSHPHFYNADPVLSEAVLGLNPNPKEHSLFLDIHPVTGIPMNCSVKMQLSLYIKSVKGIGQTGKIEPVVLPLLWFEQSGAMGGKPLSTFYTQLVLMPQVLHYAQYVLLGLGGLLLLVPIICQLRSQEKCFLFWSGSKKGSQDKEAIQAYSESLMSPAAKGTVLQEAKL
Ins promoter up = MIN6 insulin promoter up-regulation | z-score at 5 µM | 0.3% of 190,000 active | MIN6 insulin promoter-GFP reporter, high-content imaging; active compounds read high;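 active = z-score above 3 at 5 µM with at least 500 cells counted in the well; inconclusive = wells under 500 cells, flagged as cytotoxic or low count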
HTR2A ag = mouse HTR2A agonism via beta-arrestin recruitment; CHO-K1 mHTR2A beta-arrestin complementation, luminescence; percent of 30 µM serotonin response; activation, % at 7.6 µM; AID 624169; 0.66% of 360,000 active;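 active = activation above a run cutoff, the mean activation of all tested compounds plus 3 SD, cut at about 14% in these data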;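 note: 0% = plate median of compound wells and 100% = 30 µM serotonin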
beta cell repl = inducers of beta-cell replication in MIN6 cells | MIN6 cells proliferation, ATPlite luminescence, 48 h; cells starved in 0.2% serum; 100% = growth in 10% serum | proliferation, % at 10 µM | 0.29% of 330,000 active | AID 2380;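 active = compounds whose signal lies at least 3.5 SD above the mean of all wells on their plate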;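 note: 0% = DMSO-treated cells in low-serum medium and 100% = 10% serum control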
Calb FLC = C. albicans growth modulation with fluconazole; C. albicans CaCi-2 + fluconazole, Alamar Blue growth, 48 h; growth inhibition, % (no concentration beside the values); 0.57% of 300,000 active; AID 1979;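 active = growth inhibition above about 58% in most replicates, limit read from the data, passing the limit was not always enough; inconclusive = exactly half the replicates above a set limit; inactive = most replicates below a set limit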;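 note: all wells also contain fluconazole at 8 µg/ml as a sub-toxic cotreatment; 0% = median of DMSO wells and 100% = median of geldanamycin control wells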
* hit, by the source's call; ? = inconclusive; . = no result given. A selection: hits, their analogues and other compounds. The true share with any hit is near 2.4%.

SMILES	SR-BI DiI-HDL act	SR-BI HDL uptake	Ins promoter up	HTR2A ag	beta cell repl	Calb FLC
COc1ccc(Nc2c(C3CC3)nc3nc(C)cc(C)n23)cc1	.	.	.	4	.	.
COc1ccc(C2NC(=S)NC(O)(C(F)(F)F)C2C(=O)c2cccs2)cc1 (configuration not stated)	-4	4	.	1	0	0
O=C(/C=C/NCc1cccnc1)c1ccc(-c2ccccc2)cc1	0	0	.	-4	-5	-4
O=S(=O)(NCCN1CCOCC1)c1ccc(Cl)s1	21	-21	0.2	3	-1	90*
Cc1ccc(OCC(=O)Nc2ccc(C)c(S(=O)(=O)N3CCCCCC3)c2)c([N+](=O)[O-])n1	-74	74*	-1.2	2	-3	-2
Cc1cc(NC(=O)c2cc(-c3ccncc3)nc3c(C)cccc23)no1	-71	71*	0.1	0	-3	5
COc1ccc(OC)c(CN2CCN(C(=O)c3cccc(S(=O)(=O)Nc4ccccc4OC)c3)CC2)c1	-77	77*	.	-8	-5	0
COc1ccc(C(=O)NCC(=O)N2CCN(C(=O)c3ccco3)CC2)cc1	1	-1	.	-6	1	1
Cc1[nH]c(C)c(S(=O)(=O)Nc2cccc(Cl)c2C)c1C(=O)N1CCCC1	16	-16	.	-2	3	27
COc1ccc(C(=O)Oc2ccc(C)cc2)cc1S(=O)(=O)N1CCOCC1	.	.	.	-8	.	.
Cc1ccc(NCC(=O)c2ccccc2)cc1Cl	-11	11	-0.02	2	-3	-3
CC(C)=CCC/C(C)=C/CNC(=O)C[C@H]1C[C@H](C(=O)N2CCCCC2)[C@@]2(C)c3[nH]c4cc(CCC(=O)N(C)C)ccc4c3CCN2C1=O	-6	6	.	-1	.	.
CCn1c2ccccc2c2cc(NC(=O)C(C)C)ccc21	-19	19	0.66	0	-2	96*
NC(=O)c1nnsc1-c1ccco1	18	-18	.	0	.	.
O=S(=O)(NCC(c1ccc2c(c1)OCO2)N1CCOCC1)c1ccc(Cl)cc1 (configuration not stated)	21	-21	.	-2	0	-4
CC(C)CNC(=O)CSc1nnc(-c2cccc(S(=O)(=O)N3CCCCC3)c2)o1	-21	21	4.8*	0	-2	-1
N#CCCN(C(=O)COC(=O)c1ccc(S(=O)(=O)N2CCOCC2)cc1)c1ccccc1	22	-22	.	5	2	.
O=C(CN1C(=O)NC2(CCCC2)C1=O)OCc1ccccc1F	5	-5	.	0	-4	.
CC(C)[C@H](NS(=O)(=O)c1cccc(C(F)(F)F)c1)C(=O)OCC(=O)NC(=O)NCc1ccco1	12	-12	.	-1	2	.
COc1cc2c(cc1OC)C(=Cc1ccc(N(C)C)cc1)C=C2	-76	76*	.	-6	.	.
COc1ccc(NC(=O)/C=C/c2cc(Br)ccc2OC)cc1	-74	74*	-0.89	-9	-3	2
COc1cccc(N2CCN(c3ncccn3)CC2)c1	8	-8	3.1*	0	-4	14
COc1ccccc1CC(=O)NC1CC(C)(C)NC(C)(C)C1	15	-15	3.6*	0	-2	6
Cc1ccccc1-c1csc(C(C)(O)c2ccc(F)c(F)c2)n1 (configuration not stated)	.	.	.	8	.	.
COc1ccc2c(CC(=O)N3CCc4ccccc43)coc2c1	-15	15	0.52	-1	-1	17
CCOc1ccccc1/C=N/NC(=O)c1cccc(S(=O)(=O)N2CCOCC2)c1	-82	82*	0.77	-1	-2	-7
Oc1ccc(-c2nc(-c3ccc(F)cc3)c(-c3ccncc3)[nH]2)cc1	-74	74*	.	2	-5	.
O=[N+]([O-])c1cccc(C=Nc2cccc3ccccc23)c1O	9	-9	.	-7	-5	101*
